Results from different studies.
Compare with care: the assays were run in different laboratories.
FGFR3: Fibroblast growth factor receptor 3 (FGFR3, Homo sapiens, UniProt P22607)
FGFR3 G697C: Fibroblast growth factor receptor 3 (FGFR3, Homo sapiens, UniProt P22607, G697C)

Compound	target	observed	mode	method	tested at	endpoint	result
COc1ccc2oc(-c3ccc4nc(N)oc4c3)c/c(=N\c3ccccc3NC(=O)CCN)c2c1	FGFR3	binding			1 µM	remaining binding	107%
CO[C@@H]1[C@H](N(C)C(=O)c2ccccc2)C[C@H]2O[C@]1(C)n1c3ccccc3c3c4c(c5c6ccccc6n2c5c31)C(=O)NC4	FGFR3	enzyme activity	inhibitor		1 µM	inhibition	3%
C1=C/COCc2cc(ccc2OCCN2CCCC2)Nc2nccc(n2)-c2cccc(c2)COC/1	FGFR3 G697C	binding			0.1 µM	remaining binding	100%
C#Cc1cnc(Nc2ccnc(CO)c2)nc1Nc1ccccc1S(C)(=O)=NC#N (stereo not drawn)	FGFR3	cell-free assay			1 µM	remaining signal	28%
Cc1ccc(NC(=O)c2ccnc(C(F)(F)F)c2)cc1-c1cc(OCCO)nc(N2CCOCC2)c1	FGFR3	binding		competition with immobilised ligand	1 µM	remaining binding	90%
CCCCC(=O)Nc1ccc(-c2ccc3ncn(CCC)c(=O)c3c2)cn1	FGFR3	binding		competition with immobilised ligand	0.5 µM	remaining binding	96%
C[C@H]1CC[C@H](n2c3cnccc3c3cnc(Nc4ccc5c(n4)CCN(C(=O)CO)C5)nc32)CC1	FGFR3	cell-free assay		competition with immobilised ligand	1 µM	remaining binding	100%
N#Cc1ccc(NC(=O)Nc2ccccc2)cc1	FGFR3	cell-free assay		competition with immobilised ligand	25 µM	remaining binding	100%
C=CC(=O)N1CCC([C@@H]2CCNc3c(C(N)=O)c(-c4ccc(Oc5ccccc5)cc4)nn32)CC1	FGFR3 G697C	cell-free assay			1 µM	inhibition	14%
